This is an account of results in ChEMBL document CHEMBL4321802, “Antioxidant-Conjugated 1,2,4-Triazolo[4,3-a]pyrazin-3-one Derivatives: Highly Potent and Selective Human A2A Adenosine Receptor Antagonists Possessing Protective Efficacy in Neuropathic Pain” (J Med Chem, 2019).

In one data set the target is T1, Adenosine receptor A1 (Homo sapiens, UniProt P30542).
T1 sequence (P30542 whole entry): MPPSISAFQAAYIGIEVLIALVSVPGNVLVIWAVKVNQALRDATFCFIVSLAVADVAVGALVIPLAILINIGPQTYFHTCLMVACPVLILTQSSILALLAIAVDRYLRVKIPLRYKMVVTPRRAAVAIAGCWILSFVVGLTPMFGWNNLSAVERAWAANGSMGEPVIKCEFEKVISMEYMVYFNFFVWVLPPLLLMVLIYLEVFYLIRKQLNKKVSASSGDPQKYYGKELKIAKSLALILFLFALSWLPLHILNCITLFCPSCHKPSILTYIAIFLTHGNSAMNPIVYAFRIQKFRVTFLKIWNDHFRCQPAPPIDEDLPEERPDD
Put plainly: Displacement of [3H]CCPA from human adenosine A1 receptor expressed in CHO cell membranes by radioligand competition assay. Summed up: (§1)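 Membranes from stably transfected CHO cells were made by 1000 g, then 100 000g spins. hA1 used 1.0 nM [³H]CCPA in 50 mM Tris/HCl pH 7.4. hA3 used 1.0 nM [³H]HEMADO in 50 mM Tris/HCl, 10 mM MgCl2, 1 mM EDTA, pH 8.25. Ki from competition curves, each concentration tested three to five times in triplicate, mean ± S.E.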
On the technique in general: Displacement assays read how much labelled ligand stays bound in the presence of the test substance.

In data set [1] the target is T2, Adenosine receptor A2a (Homo sapiens, UniProt P29274). As to the kind of experiment: Displacement of [3H]NECA from human adenosine A2A receptor expressed in CHO cell membranes by radioligand competition assay.
T2 sequence (P29274 whole entry): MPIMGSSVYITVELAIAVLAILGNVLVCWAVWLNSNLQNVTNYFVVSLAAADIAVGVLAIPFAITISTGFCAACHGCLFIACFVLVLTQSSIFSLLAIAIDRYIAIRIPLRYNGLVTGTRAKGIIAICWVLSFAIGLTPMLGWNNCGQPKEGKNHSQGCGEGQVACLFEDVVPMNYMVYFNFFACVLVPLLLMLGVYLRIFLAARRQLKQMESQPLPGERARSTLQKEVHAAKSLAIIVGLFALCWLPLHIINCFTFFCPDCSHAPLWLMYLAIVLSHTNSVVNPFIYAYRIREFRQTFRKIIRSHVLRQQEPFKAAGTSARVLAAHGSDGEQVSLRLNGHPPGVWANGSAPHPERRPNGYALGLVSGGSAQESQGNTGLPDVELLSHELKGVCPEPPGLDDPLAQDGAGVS
The target of a further data set is T3, Adenosine receptor A3 (Homo sapiens, UniProt P0DMS8).
T3 sequence (P0DMS8 whole entry): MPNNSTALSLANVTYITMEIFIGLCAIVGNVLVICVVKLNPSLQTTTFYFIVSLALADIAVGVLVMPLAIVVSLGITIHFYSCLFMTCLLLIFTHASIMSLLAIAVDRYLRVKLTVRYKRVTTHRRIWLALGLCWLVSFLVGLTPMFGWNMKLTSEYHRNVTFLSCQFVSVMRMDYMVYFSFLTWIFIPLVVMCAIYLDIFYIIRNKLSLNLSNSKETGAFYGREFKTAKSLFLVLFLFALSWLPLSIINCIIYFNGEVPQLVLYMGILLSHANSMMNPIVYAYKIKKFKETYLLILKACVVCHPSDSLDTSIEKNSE
Put plainly: Displacement of [3H]HEMADO from human adenosine A3 receptor expressed in CHO cell membranes by radioligand competition assay. In short, it runs like this:
as §1

A further data set has as its target T4, Adenosine receptor A2b (Homo sapiens, UniProt P29275).
T4 sequence (P29275 whole entry): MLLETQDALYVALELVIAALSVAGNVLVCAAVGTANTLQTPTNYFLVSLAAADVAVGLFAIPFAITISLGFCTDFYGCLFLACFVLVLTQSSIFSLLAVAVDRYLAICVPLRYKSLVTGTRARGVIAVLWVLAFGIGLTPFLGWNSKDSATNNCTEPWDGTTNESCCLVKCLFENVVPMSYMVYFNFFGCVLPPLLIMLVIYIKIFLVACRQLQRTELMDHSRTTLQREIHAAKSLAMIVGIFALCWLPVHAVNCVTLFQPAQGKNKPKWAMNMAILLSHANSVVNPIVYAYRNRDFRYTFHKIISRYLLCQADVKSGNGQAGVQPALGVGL
Put plainly: Antagonist activity at human adenosine A2B receptor expressed in CHO cells assessed as inhibition of NECA-stimulated adenylyl cyclase activity by Glo-sensor cAMP assay. The format is functional, cell-based. In short, it runs like this: (§2)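 CHO cells stably expressing hA2A or hA2B AR and transiently the GloSensor cAMP biosensor. Cells were equilibrated 2 h at rt in CO2-independent medium with 3% v/v GloSensor reagent and 10% FBS. Compounds at graded concentrations were tested against NECA-induced cAMP rise; luminescence as % of maximal RLU. IC50 from nonlinear regression. Three to five runs in triplicate, mean ± S.E.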

The target in data set [2] is T2, Adenosine receptor A2a. Put plainly: Antagonist activity at human adenosine A2A receptor expressed in CHO cells assessed as inhibition of NECA-stimulated adenylyl cyclase activity by Glo-sensor cAMP assay. It is filed as functional, cell-based. In short, it runs like this:
as §2
(Cyclic AMP is a second messenger, typically raised through Gs and lowered through Gi signalling.)

Data set [3] relates to Microglia. Put plainly: Neuroprotective activity against 10 uM Oxaliplatin-induced neurotoxicity in Sprague-Dawley rat microglia assessed as cell viability at 10 uM incubated fro 24 hrs by MTT assay (reference value: 33.2 +/- 1.3%). The format is functional.
In data set [4] the test system is Microglia. As to the kind of experiment: Neuroprotective activity against 30 uM Oxaliplatin-induced neurotoxicity in Sprague-Dawley rat microglia assessed as cell viability at 10 uM incubated fro 24 hrs by MTT assay (reference value: 19.1 +/- 0.8%). The format is functional. (In general: Tetrazolium assays rely on reduction of a dye to a coloured formazan, in cell work by metabolically active cells.)

The subject of data set [5] is Microglia. As to the kind of experiment: Antioxidant activity in Sprague-Dawley rat microglia assessed as suppression of oxaliplatin-dependent increase in superoxide dismutase-inhibitable superoxide anion generation at 10 uM incubated for 4 hrs in presence of oxaliplatin by spectrophotometry based cytochrome c assay. It is filed as functional, cell-based. In short, it runs like this: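 Primary neonatal (P1–P3) Sprague–Dawley rat cortical microglia (95–98% Iba1-positive), grown to confluence at 5×10⁵/well. Cells incubated 4 h at 37 °C in serum-free DMEM with cytochrome c (1 mg/ml), ± 100 µM oxaliplatin, ± compounds at 10 µM. Absorbance at 550 nm, minus the value with bovine SOD (300 mU/ml). O2•− calculated with ε 2.1×10⁴ M⁻¹ cm⁻¹, as µM/mg protein/4 h. Three experiments, mean ± SEM.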

Data set [6] deals with Microglia. Put plainly: Antioxidant activity in Sprague-Dawley rat microglia assessed as suppression of oxaliplatin-induced reduction in catalase activity at 10 uM incubated for 24 hrs in presence of oxaliplatin by Amplex red dye based assay. It is filed as functional, cell-based. In short, it runs like this:
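Primary rat microglia (5·10⁵ cells/well) exposed 24 h to oxaliplatin 10 µM ± compounds at 10 µM. Cells washed, scraped in PBS, freeze-thawed and spun 13,000×g for 10 min at 4 °C. Catalase read in the supernatant with an Amplex Red kit, normalised to BCA protein; untreated control set to 100%. Three experiments, mean ± SEM.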

In data set [7] the test system is Mus musculus. Put plainly: Analgesic activity in CD1 albino mouse model of oxaliplatin-induced neuropathy hypersensitivity assessed as increase pain threshold at 0.03 mg/kg, po dosed from day 14 post oxaliplatin challenge and measured after 30 to 60 mins post dose by cold plate test. It is filed as functional, organism-based. In short, it runs like this:
(§3)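 Male CD-1 mice (22–25 g) given oxaliplatin 2.4 mg kg⁻¹ i.p. in 5% glucose on days 1-2, 5-9 and 12-14; controls got vehicle. On day 14, compounds suspended in 1% carboxymethylcellulose were given once p.o. Cold plate held at 4 °C ± 1 °C; latency to first hind-paw licking/lifting recorded, 60 s cut-off. Mean ± SEM, two experimental sets; one-way ANOVA with Bonferroni.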

For data set [8], the system named is Mus musculus. As to the kind of experiment: Analgesic activity in CD1 albino mouse model of oxaliplatin-induced neuropathy hypersensitivity assessed as increase pain threshold at 1 to 10 mg/kg, po dosed from day 14 post oxaliplatin challenge and measured after 30 to 60 mins post dose by cold plate test. The format is functional, organism-based. Summed up: as §3

In data set [9] the target is Adenosine receptor A2a (Rattus norvegicus, UniProt P30543). As to the kind of experiment: Displacement of [3H]NECA from rat adenosine A2A receptor expressed in CHO cell membranes by radioligand competition assay.
Sequence of Adenosine receptor A2a (Rattus norvegicus, UniProt P30543) (P30543 whole entry): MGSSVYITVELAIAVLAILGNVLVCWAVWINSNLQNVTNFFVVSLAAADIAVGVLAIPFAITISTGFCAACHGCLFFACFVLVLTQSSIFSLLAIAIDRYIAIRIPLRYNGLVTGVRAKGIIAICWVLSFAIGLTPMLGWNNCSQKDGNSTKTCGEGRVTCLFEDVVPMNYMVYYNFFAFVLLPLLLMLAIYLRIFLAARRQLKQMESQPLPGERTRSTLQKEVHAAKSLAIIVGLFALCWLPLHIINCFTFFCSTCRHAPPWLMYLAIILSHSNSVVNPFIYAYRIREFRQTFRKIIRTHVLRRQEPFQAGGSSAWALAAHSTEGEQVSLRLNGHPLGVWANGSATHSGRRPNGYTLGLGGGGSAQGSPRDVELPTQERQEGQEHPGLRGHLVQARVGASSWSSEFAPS
Data set [10] is described as follows: Half life in 50 mM Tris buffer. It is filed as physicochemical. In short, it runs like this:
(§4)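 Compounds incubated at 37 °C in 50 mM Tris buffer pH 7.4 or in pooled healthy-volunteer human plasma (stored -80 °C). Concentration followed over time by LC-MS/MS; t1/2 taken from the decay rate of ln(concentration) versus time. Half-lives above 240 min cannot be resolved and are given as ≥240. Ketoprofen ethyl ester served as plasma-activity reference.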

The nature of data set [11]: Half life in human plasma. The format is ADME, cell-free. In short, it runs like this:
as §4

The subject of data set [12] is Mus musculus. Put plainly: Analgesic activity in CD1 albino mouse model of oxaliplatin-induced neuropathy hypersensitivity assessed as increase pain threshold at 10 to 30 mg/kg, po dosed from day 14 post oxaliplatin challenge and measured after 15 to 45 mins post dose by cold plate test. It is filed as functional, organism-based. Summed up: as §3
Data set [13] has as its system Mus musculus. As to the kind of experiment: Analgesic activity in CD1 albino mouse model of oxaliplatin-induced neuropathy hypersensitivity assessed as increase pain threshold at 4 mg/kg, po dosed from day 14 post oxaliplatin challenge and measured up to 90 mins post dose by cold plate test. It is filed as functional, organism-based. Summed up: as §3
Data set [14] concerns Mus musculus. As to the kind of experiment: Analgesic activity in CD1 albino mouse model of oxaliplatin-induced neuropathy hypersensitivity assessed as increase pain threshold at 40 mg/kg, po dosed from day 14 post oxaliplatin challenge and measured up to 90 mins post dose by cold plate test. It is filed as functional, organism-based. Summed up:
as §3

pIC50, pKi: −log10 of the molar value. Calls of active or inactive are those of the source. A value given as a limit tells only on which side of the number the result lay.

What is called pKi is −log10 of the Ki, conventionally taken in molar units. A word on the pIC50: it is −log10 of the IC50, conventionally taken in molar units. As a reminder, the half-life is the time in which the quantity being followed falls by half. Low readings indicate rapid decline, high ones slow decline. As to `Nc1nc(-c2ccc(OCCNC(=O)CCCCC3CCSS3)cc2)cn2c(=O)n(-c3ccccc3)nc12` (centres undefined), the pKi on Adenosine receptor A1 was 6.42; at Adenosine receptor A2a [1], 8.62; on Adenosine receptor A3, 5.39; on Adenosine receptor A2a [9] it was 8.05. The negative-log IC50 (pIC50) at Adenosine receptor A2b is below 4.52; on Adenosine receptor A2a [2] it was 6.94. Besides, the figures for the Activity in the data set with Microglia [3], in the data set with Microglia [4] and in the data set on Mus musculus [8] were 54.5%, 34.2% and “Dose-dependent effect”, respectively. In addition, the outcome in the data set with Microglia [5], in the data set with Microglia [6] and in the data set on Mus musculus [7] was Active. In addition, the half-life in data set [10] and in data set [11] was at least 4 h in each case.

With `CC(C)(C)c1cc(C(=O)NCCC(=O)Nc2ccc(-c3cn4c(=O)n(-c5ccccc5)nc4c(N)n3)cc2)cc(C(C)(C)C)c1O`, the pKi is below 4.52 on Adenosine receptor A1, 7.26 at Adenosine receptor A2a [1], below 4.52 at Adenosine receptor A3 and 7.07 at Adenosine receptor A2a [9]. For the same compound, the values for the pIC50 at Adenosine receptor A2b and on Adenosine receptor A2a [2] were below 4.52 and 6.58, respectively. The Activity turned out to be 43.5% in the data set with Microglia [3] and 30.6% in the data set on Microglia [4]. Also, the outcome in the data set with Microglia [5], with Microglia [6] and with Mus musculus [12] was Active. Further, the half-life in data set [10] and in [11] was at least 4 h throughout.

Turning to `O=C(O)CCCCC1CCSS1` (centres undefined), the outcome with Mus musculus [13] and in the data set on Mus musculus [14] was inactive.
